From PubChem BioAssay
This is a sample that favours compounds with a hit; in the whole collection about 3.6% have one here.
SR-BI DiI inh: inhibitors of SR-BI mediated HDL lipid uptake, primary screen, ldlA[mSR-BI] cells, fluorescence, single point. Scavenger receptor class B member 1 (Mus musculus), Q61009. ldlA[mSR-BI] CHO cells, DiI-HDL uptake fluorescence, 3 h. inhibition, % at 12.5 µM. 320,000 tested, 0.96% active;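 active = mean replicate inhibition of at least 70% and a set share of replicates each scoring 70 or more; inconclusive = meets just one of the two criteria; inactive = fails both criteria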;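 note: 0% = median of neutral control wells and 100% = median of positive control wells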
Target sequence (Q61009 whole entry, looked up): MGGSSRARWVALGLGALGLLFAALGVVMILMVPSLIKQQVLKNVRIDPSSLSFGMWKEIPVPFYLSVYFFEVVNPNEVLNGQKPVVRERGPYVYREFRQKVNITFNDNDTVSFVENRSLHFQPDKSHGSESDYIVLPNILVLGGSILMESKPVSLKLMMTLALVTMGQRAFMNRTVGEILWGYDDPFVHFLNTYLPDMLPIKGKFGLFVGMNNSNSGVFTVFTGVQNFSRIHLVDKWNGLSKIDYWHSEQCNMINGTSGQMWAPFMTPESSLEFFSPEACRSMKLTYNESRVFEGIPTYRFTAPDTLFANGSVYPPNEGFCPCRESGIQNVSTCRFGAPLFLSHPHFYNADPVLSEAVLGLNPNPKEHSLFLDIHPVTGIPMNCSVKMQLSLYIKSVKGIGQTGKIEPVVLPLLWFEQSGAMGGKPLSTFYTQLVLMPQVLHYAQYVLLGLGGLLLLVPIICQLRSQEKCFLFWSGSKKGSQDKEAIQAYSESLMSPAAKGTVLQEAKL
Wnt act: Wnt/beta-catenin pathway activators, primary screen, cell-based, plate reader, single point; Wnt/beta-catenin reporter cell assay, activator; activation, % at 9.35 µM; 300,000 tested, 1.2% active; in the data active = activation above about 30%, passing the limit was not always enough; inconclusive = no clear call, values can overlap the other calls;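 note: 0% = neutral control wells and 100% = positive control wells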
SR-BI DiI-HDL act: activators of SR-BI mediated DiI-HDL uptake, primary screen, ldlA[mSR-BI] CHO cells, DiI fluorescence | 3 h; 100 = double the neutral-control signal | 320,000 tested, 0.096% active | activation, % at 12.5 µM;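 active = mean replicate activation of at least 60% and every replicate at or above 60%; inconclusive = mean or all-replicate condition met, but not both; inactive = mean below 60% and not all replicates reaching 60%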;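 note: 0% = median plate neutral-control signal and 100% = twice that signal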
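Test system: SR-BI-overexpressing, LDLR-lacking CHO cells; Also added: labelled HDL, 10 µg/mL; Measured by: bottom-read cell fluorescence after medium removal, ex 550/em 595 nm; Timing: 3 h uptake period with compound, 37 °C; Buffer or medium: F12, 0.5% BSA, 25 mM HEPES; Doses: single compound concentration, delivered by pin transfer.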
MITF act: activators of MITF-driven TRPM1 promoter reporter, primary screen, cell-based, SK-MEL-5, luciferase, single point | SK-MEL-5 TRPM1-promoter luciferase, 24 h; % of positive control, neutral wells = 0 | activation, % at 12.5 µM | AID 588334, 2011 | 300,000 tested, 0.75% active;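 active = mean activation of at least 80% with every replicate also reaching 80%; inconclusive = mean reaches 80% but some replicate falls short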;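 note: 0% = neutral control wells and 100% = parthenolide positive control wells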
HSF-1 act: HSF-1 activators, primary screen, NIH3T3-HGL cells, MG132 stress, luminescence, single point; NIH3T3-HGL HSF-1 luciferase reporter, 8 h; 100% = twice DMSO control signal; activation, % at 9 µM; 300,000 tested, 1.7% active; AID 504408, 2011;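 active = mean replicate activation of at least 50% with a set share of replicates each reaching 50%; inconclusive = only one of those two conditions met; inactive = mean below 50% and too few replicates reaching it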;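 note: 0% = median of the neutral control wells and 100% = twice that signal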
Starred values were filed as active, the others as inactive.

O=C(Nc1ccc(Cl)c(NC(=O)c2cccs2)c1)c1ccco1 was read as SR-BI DiI inh 21.6, Wnt act 1.7, SR-BI DiI-HDL act -21.6 and HSF-1 act 1.1.
CC(C)NC(=O)C1(C)CN(S(C)(=O)=O)CC(=O)N1Cc1ccc2c(c1)OCO2 (configuration not stated) was read as Wnt act -1.5.
Cn1ccnc1SCC(=O)Nc1ccc(SC(F)F)cc1 was read as SR-BI DiI inh 23.4, Wnt act 28.1, SR-BI DiI-HDL act -23.4 and MITF act 108.7*.
Screening O=[N+]([O-])c1cc(C=NN2CCCCCC2)ccc1Cl returned SR-BI DiI inh 2.6, Wnt act 40.1*, SR-BI DiI-HDL act -2.6 and MITF act 48.8.
For CCn1cnc2cc(NCc3ccncc3)ccc21 the results were SR-BI DiI inh -6.9, Wnt act 1.4, SR-BI DiI-HDL act 6.9, MITF act -8.5 and HSF-1 act -4.3.
Screening COc1ccc(-c2cc(C(=O)Nc3ccc(O)cc3)c3ccccc3n2)cc1OC returned SR-BI DiI inh 81.2*, Wnt act 11.9, SR-BI DiI-HDL act -81.2, MITF act 16.4 and HSF-1 act 7.2.
Screening O=C(Cc1cccs1)Nc1nc2ccccc2s1 returned MITF act 63.0 and HSF-1 act 65.5*.
Cc1ccc(-n2c(C)cc(C(=O)COc3c(CO)cc(F)cc3CO)c2C)cc1C was read as SR-BI DiI inh 12.6, Wnt act -2.5, SR-BI DiI-HDL act -12.6, MITF act -5.2 and HSF-1 act 56.3*.
Screening Cc1ccc2nc(SCC(=O)Nc3cccc(S(=O)(=O)NC4=NCCCCC4)c3)[nH]c2c1 returned Wnt act 0.3, MITF act -2.6 and HSF-1 act 111.5*.
CCc1cccc(CC)c1NC(=O)COC(=O)CC1c2ccccc2CCN1S(=O)(=O)c1ccc(F)cc1 (configuration not stated) was read as SR-BI DiI inh 5.5, Wnt act -2.9, SR-BI DiI-HDL act -5.5, MITF act -1.6 and HSF-1 act 61.8*.
`CCC(=O)Nc1ccc2c(c1)ncn2-c1ccc(C)cc1` gave SR-BI DiI inh 4.2, Wnt act -4.2, SR-BI DiI-HDL act -4.2, MITF act 79.9 and HSF-1 act 52.6*.
Cc1ccc(C(=O)NCCN2CCOCC2)cc1 was read as SR-BI DiI inh 0.0, Wnt act -1.6, SR-BI DiI-HDL act 0.0, MITF act 11.3 and HSF-1 act -14.9.
`O=C1c2ccccc2C(=O)N1OCCOCCOCCON1C(=O)c2ccccc2C1=O` gave SR-BI DiI inh -17.7, Wnt act 45.1*, SR-BI DiI-HDL act 17.7, MITF act -9.6 and HSF-1 act -16.6.
Screening CC(C)C[C@@H]1O[C@H](CCc2ccccc2)Cc2[nH][nH]c(=O)c21 returned Wnt act -2.9.
O=C(N[C@H]1/C=C\[C@@H](O)CCCC1)OCc1ccccc1 was read as SR-BI DiI inh 10.2, Wnt act 4.1, SR-BI DiI-HDL act -10.2 and MITF act 97.8*.
`COc1cccc(CNc2nc3cc(-c4ccsc4)sc3c(=O)n2C)c1OC` gave Wnt act 0.3.
Screening Cc1nc(C(F)(F)F)ccc1C(=O)N1CCC1(C)C(=O)NS(=O)(=O)c1ccc(C#N)cc1 (configuration not stated) returned Wnt act -1.3.
Screening Cc1ccc(C(=O)Nc2ccc(SC(F)F)cc2)s1 returned SR-BI DiI inh 36.3, Wnt act 11.0, SR-BI DiI-HDL act -36.3, MITF act 83.3* and HSF-1 act -2.7.
Screening FC(F)Oc1ccc(C2N=C(c3ccccc3)NO2)cc1 (configuration not stated) returned SR-BI DiI inh 11.9, Wnt act 33.9*, SR-BI DiI-HDL act -11.9, MITF act 117.2* and HSF-1 act 31.0.
For COc1ccc(OC)c(C(=O)CSc2nnc(C3CC3)n2C2CC2)c1 the results were Wnt act -0.4.
For COc1ccc(NC(=O)c2cc(-c3cc(OC)c(OC)c(OC)c3)nc3ccccc23)cc1OC the results were SR-BI DiI inh 85.3*, Wnt act 4.7, SR-BI DiI-HDL act -85.4, MITF act -9.2 and HSF-1 act -1.3.
For CN1CCN(c2ccc(CNC(=O)C3Cc4c(-c5ccc(Cl)cc5)ccnc4O3)cc2)CC1 (configuration not stated) the results were Wnt act -1.5.
Cc1ccccc1Oc1ccc2c(c1)[C@@H]1C[C@H](N(C)C(=S)Nc3ccc(F)cc3)[C@H]([C@H](C)O)C(=O)N1CC2 was read as Wnt act -9.4.
`CCCCCC(=O)c1c(C)[nH]c(C(=O)OCC)c1C` gave SR-BI DiI inh 28.0, Wnt act 8.8, SR-BI DiI-HDL act -28.0, MITF act 0.3 and HSF-1 act 29.3.
COc1ccc(/C=C2\CCC(C3CCCC3)C2=O)cc1OC (configuration not stated) was read as SR-BI DiI inh -9.0, Wnt act 33.5*, SR-BI DiI-HDL act 9.0, MITF act 73.6 and HSF-1 act 15.8.
Screening O=[N+]([O-])/C(C(=C(Cl)Cl)N1CCOCC1)=C1\NCCO1 returned SR-BI DiI inh -7.7, Wnt act -0.1, SR-BI DiI-HDL act 7.7, MITF act -3.7 and HSF-1 act -11.0.
`CCOc1ccc(S(=O)(=O)NNC(=S)Nc2ccc(Br)cc2)cc1` gave SR-BI DiI inh -20.9, Wnt act 8.4, SR-BI DiI-HDL act 20.9, MITF act 4.3 and HSF-1 act 112.6*.
Screening S=C1NC(c2ccccc2)=CC(c2ccccc2)N1 (configuration not stated) returned SR-BI DiI inh 82.2*, Wnt act -0.3, SR-BI DiI-HDL act -82.2, MITF act 1.2 and HSF-1 act 3.1.
For CCCc1cc(C(N)=O)c(NC(=O)C2CCCO2)s1 (configuration not stated) the results were SR-BI DiI inh 9.1, SR-BI DiI-HDL act -9.1, MITF act -0.3 and HSF-1 act -12.7.
For Cc1ccc(CSc2nnc(-c3ccccn3)n2C)cc1 the results were SR-BI DiI inh -5.4, Wnt act 10.3, SR-BI DiI-HDL act 5.4 and HSF-1 act 44.5.
For CC(C)c1ccc(NC(=O)C2(C)Cc3c(-c4ccccc4)ccnc3O2)cc1 (configuration not stated) the results were Wnt act -4.2.
Screening Cc1ccc(/C=C2/C(=O)ON=C2c2ccccc2)o1 returned SR-BI DiI inh -6.7, Wnt act 2.7, SR-BI DiI-HDL act 6.7 and HSF-1 act 86.1*.
Screening COc1cc2c(cc1NC(=O)C(C)OC(=O)C1CC(=O)N(Cc3ccco3)C1)oc1ccccc12 (configuration not stated) returned SR-BI DiI inh 69.6, SR-BI DiI-HDL act -69.6, MITF act 6.9 and HSF-1 act 73.8*.
O=C(c1cc2cc(F)ccc2[nH]1)N1CCc2ccccc21 was read as SR-BI DiI inh 19.4, Wnt act 41.8*, SR-BI DiI-HDL act -19.4, MITF act 53.8 and HSF-1 act 34.9.
